Inhibition data for 34 molecules are collected here from PubChem BioAssay AID743256 (The Scripps Research Institute Molecular Screening Center, 2014).

Among all 2,900 compounds or so, about 1,300 (45%) were called active. The set was probably picked from earlier hits. A selection follows. Unmarked numbers belong to inactive results.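 Rule for the calls: active = mean inhibition over the triplicate runs exceeds the activity threshold set in the earlier primary screen (cut at about 20% in these data); inactive = the rest.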

Sequence of Disintegrin and metalloproteinase domain-containing protein 10 (Homo sapiens) (O14672 214-748 limits assumed): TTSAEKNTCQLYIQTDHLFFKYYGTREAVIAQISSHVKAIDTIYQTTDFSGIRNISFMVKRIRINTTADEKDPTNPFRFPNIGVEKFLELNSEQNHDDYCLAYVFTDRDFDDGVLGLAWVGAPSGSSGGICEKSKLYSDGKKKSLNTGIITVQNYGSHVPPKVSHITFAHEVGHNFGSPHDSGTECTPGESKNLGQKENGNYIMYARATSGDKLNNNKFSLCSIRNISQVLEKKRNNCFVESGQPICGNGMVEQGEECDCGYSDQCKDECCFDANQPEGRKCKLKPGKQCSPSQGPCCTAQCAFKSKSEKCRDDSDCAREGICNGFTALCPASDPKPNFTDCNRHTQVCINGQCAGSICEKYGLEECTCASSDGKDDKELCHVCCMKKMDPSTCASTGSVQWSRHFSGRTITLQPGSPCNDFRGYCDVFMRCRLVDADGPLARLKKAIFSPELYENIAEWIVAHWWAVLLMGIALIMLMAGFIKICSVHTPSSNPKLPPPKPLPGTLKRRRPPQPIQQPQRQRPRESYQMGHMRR

This experiment has as its target Disintegrin and metalloproteinase domain-containing protein 10 (Homo sapiens) (UniProt O14672). Kind of experiment: ADAM10 inhibitors, counter-screen for ADAM17 exosite inhibitor project, biochemical, FRET, human ADAM10 (AID 743256).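 Note: 0% = DMSO wells and 100% = marimastat wells.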 The conditions noted are these: recombinant ADAM10, EDANS/DABCYL FRET peptide cleavage, 3 h; at 6.95 µM; active compounds read high. The method in brief:
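Test system – ADAM10 · Amount – enzyme 2X stock at 20 nM · Read-out – percent inhibition scaled between DMSO and marimastat control wells · Compound dosing – one dose · Measured by – FRET fluorescence readout · Timing – Compound–enzyme preincubation 30 min, then 3 h substrate cleavage, both 25 °C · Control set – 1 µM marimastat (high) and DMSO (low)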
(Counterscreens check selectivity or assay interference.)
In general, inhibition refers to the relative decrease from the control value, in per cent. As for `CCOC(=O)c1cccc(NC(=O)CN(C)S(=O)(=O)c2ccc(-c3cocn3)s2)c1`, the inhibition was 4.04%.

Regarding `C=C(C)COc1ccc(-c2n[nH]c(C)c2-c2ccccc2)c(O)c1`, the inhibition is 40.8% (active).

For the molecule `NNC(=O)C1CCCn2c1nc1sc3c(c1c2=O)CCCC3` (centres undefined), the inhibition is -9.79%.

`Cc1ccc(NC(=S)NNC(=O)CSc2nnc(SCc3ccccc3Cl)s2)cc1`: the inhibition was 37.1% (active).

Consider `COc1ccc(-c2ccc(CN3C(CC(C)C)C(=O)N(Cc4cn(CC5CCCCC5)nn4)CCS3(=O)=O)cc2)cc1` (centres undefined), for which the inhibition is 26.9% (active).

As for `O=C(Cc1ccc(Cl)c(Cl)c1)Nc1ccc(SC(F)F)cc1`, the inhibition is 43.3% (active).

Regarding `O=C1/C(=C\c2ccsc2)NC(=S)N1c1ccccc1`, the inhibition is 10.1%.

Turning to `COC(=O)c1c(C)[nH]c(C(=O)/C=C/c2ccc(Cl)cc2)c1C`, the inhibition is -38.4%.

Take `CCOc1ccc(-n2c(SCC(=O)Nc3cc(C)c(NC(=O)c4ccccc4)cc3OC)nnc2-c2cccs2)cc1`: the inhibition was 8.96%.

Take `CC(C)(C)c1ccc(S(=O)(=O)NCC2CCN(C(=O)C(=O)c3cc4ccccc4o3)CC2)cc1`: the inhibition was 24.1% (active).

`COc1ccc(S(=O)(=O)N2CCN(C(C)C(=O)Nc3ccc(C(C)C)cc3)CC2)cc1` (centres undefined): the inhibition was 20.5% (active).

Take `Cc1sc2nc(SCC(=O)c3ccc(O)c(O)c3)n(Cc3ccco3)c(=O)c2c1C`: the inhibition was 16.8%.

`CC[C@@]12C(=O)N(c3ccccc3)C(=O)N1[C@H](c1ccc(Br)cc1)[C@@H]1C(=O)N(C(C)(C)C)C(=O)[C@@H]12`: the inhibition is 6.71%.

Consider `Cc1cc(C)cc(NS(=O)(=O)c2ccc(Oc3ncc(C(F)(F)F)cc3Cl)cc2)c1`, for which the inhibition is 39% (active).

With `COc1cccc(CNc2nc(C(F)(F)F)nc3ccccc23)c1`, the inhibition was 8.29%.

`COc1ccc(Cn2cc(CN3CCS(=O)(=O)N(Cc4ccc(-c5cccc(Cl)c5)cc4)C(C)C3=O)nn2)cc1` (centres undefined): the inhibition was 18%.

With `Cc1cc(NC(=O)CN2C(=O)NC(CC(C)C)C2=O)no1` (centres undefined), the inhibition is 26.2% (active).

Turning to `O=C(Nc1ccc(C(=O)NCc2ccccc2Cl)cc1)C1=CSCCO1`, the inhibition is 9.95%.

Regarding `CC(=O)Nc1ccc(S(=O)(=O)N2CCN(CCCOc3cc(C)ccc3C)CC2)cc1`, the inhibition is 12.4%.

As for `Cc1ccc(S(=O)(=O)N2CCN(C(=O)COC(=O)c3c(C)cc(C)cc3C)CC2)c(C)c1`, the inhibition is 18.9%.

As to `CCOc1ccc(N2C(=O)CC(N(CCc3ccc(OC)c(OC)c3)C(=S)Nc3ccccc3)C2=O)cc1` (centres undefined), the inhibition is 4.08%.

On to `C=CCC[C@@H](Cc1ccc(F)cc1)C(=O)OC[C@H](Cc1c[nH]c2ccccc12)NC(=O)[C@@H](CC=C)CC(=O)N(CCO)Cc1ccccc1`, for which the inhibition is 35.2% (active).

`C=CCC[C@@H](Cc1ccc(F)cc1)C(=O)O[C@H](CNC(=O)[C@H](CC=C)CC(=O)N(CCO)Cc1ccccc1)c1ccccc1`: the inhibition is 45.3% (active).

Regarding `Cc1ccccc1C(=O)Nc1ccccc1Sc1ccccc1`, the inhibition was 10.7%.

As for `CS(=O)(=O)Nc1cccc(C2=NN(S(=O)(=O)c3ccccc3)C(c3cccs3)C2)c1` (centres undefined), the inhibition was 11.9%.

On to `O=C(CN1CCN(c2nc(-c3ccccc3)cs2)CC1)NCc1ccc2c(c1)OCO2`, for which the inhibition was 24.1% (active).

As to `Cc1ccc(C(=O)Nc2ccc(C)c(S(=O)(=O)N(C)C)c2)s1`, the inhibition is 19.2%.

In the case of `COc1cccc(NC(=O)C2C(c3ccccc3)C2(Cl)Cl)c1` (centres undefined), the inhibition is 34.2% (active).

Take `COc1ccc(Cl)cc1NC(=O)COC(=O)C(CC(C)C)N1C(=O)C2CC=CCC2C1=O` (centres undefined): the inhibition is 17.9%.

As to `COc1ccc(-c2cc(C3CCN(c4ncccc4[N+](=O)[O-])CC3)[nH]n2)cc1`, the inhibition is 27.1% (active).

For `C[C@@H]1CN([C@H](C)CO)C(=O)c2cc(-c3ccc(F)cc3)cnc2O[C@H]1CN(C)C(=O)c1ccc(F)cc1`, the inhibition is 12.7%.

For the molecule `CCCN(CC(=O)NC(=O)NC1CCCCC1)CC(=O)Nc1cc(Cl)ccc1Cl`, the inhibition was 43.7% (active).

On to `Clc1ccc(C(Cn2ccnc2)OCc2ccsc2Cl)c(Cl)c1` (centres undefined), for which the inhibition is 22.7% (active).

With `CC(C)C(=O)Nc1cccc(NC(=S)NC(=O)C(c2ccccc2)c2ccccc2)c1`, the inhibition was 31.3% (active).
